These results are taken from the RNAGym collection of RNA variant scans (doi:10.1126/science.aae0568).

Variants at the floor of the assay were thinned out.

Sequences and labels used below:
B1: tRNA (parent)
chain: GUUCCGUUGGCGUAAUGGUAACGCGUCUCCCUCCUAAGGAGAAGACUGCGGGUUCGAGUCCCGUACGGAACG

Variants of B1 are the subject of the data set. Briefly: yeast fitness relative to wild type (ratio to wild type); higher = fitter; tRNA-Arg(CCU), competitive growth, 37 C, YPD. The procedure, abridged: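 For this measurement, the tRNA-Arg(CCU) gene was varied by chemical synthesis at a 3% per-site mutation rate across 69 sites, and each variant was placed at the native genomic locus in Saccharomyces cerevisiae. The pooled strains went through a 24-hour competition in YPD at 37°C in six parallel replicates, with amplicons from start and end populations read by 100-nucleotide paired-end sequencing. Darwinian fitness relative to wild type followed from the change in each genotype's frequency. Genotypes needed ≥ 100 starting reads, and estimates < 0.5 were set to 0.5.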
In the case of GUUCCGUUGACGUAAUGGUAACGCGUCUCCCUCCUAAGGAGAAGCCUGUGGGUUCGAGUCCCGUACGGAACG, the yeast fitness was 0.652.

GUUCCGUUGACGUAAUGGUAACGCGUCUCCCUCCUCAGGAGUAGACUGCGGGUUCGAGUCCCGUACGGAACG: the yeast fitness was determined as 0.557.

As to GUUCCGUUGACGUAAUGGUAACGCGUCUCCCUCCUAAGGAGAAGACUGCGGGUUCGCGUCCCGUAGGGAACG, the yeast fitness is at most 0.5.

Consider GUUCCGUUGACGUAAUGGUAACGCGUCUCCCUCCUAAGGAGAUGACUGCGGGUUCGAGUCCCGUACGGCACG, for which the yeast fitness stood at 0.887.

As to GUUCCGUUGAUGUAGUGGUAACGCGUCUCUCUCCUAAGGAGAAGACCGCGGGUUCGAGUCGCGUACGGCACG, the yeast fitness is at most 0.5.

In the case of GUUCCGUUGACGUAAUGGUAACGCGUCUCCCUCCUAAGGAGAAGACUGCGGGUUCGAGUCCCGUACGGACCG, the yeast fitness worked out at 0.856.

On to GUUCCGUUGACGUAAUGGUAACGCGUCUCCCUCCUAAGGAGAAGACUGCGGGUUCGAGUCCCGUACGGAUCG, for which the yeast fitness is 0.894.

GUUCCGUUGAUGUAAUGGUAACGCGUCUCCCUCCAAAGGAGAAGACUGCGGGUUCGAGUCUCGUACGGAACG: the yeast fitness was at most 0.5.

As to GUUCCGUUGACGUAAUGGUAACGCGUCUCCCUCCUAAGGAGAAGACUGCGGGUUCGAGUCCCGUACGGCCCG, the yeast fitness is at most 0.5.

Turning to GUUCCGUUGACGUAAUGGUAACGCGUCUCCCUCCUAUGGAGAAGACUGCGGGUUCGAGUCCCGUUCGGAACG, the yeast fitness is at most 0.5.

On to GUUCCGUUGACGUAAUGGUAACGCGUCUCCCUCCUAAGGAGAAGACUGCGGGUUCGUGCCCCGUACGGAACG, for which the yeast fitness is at most 0.5.

For the variant GUUCCGUUGACGUAAUGGUAACGCGUCUCCCUCCUAAGGAGAAGUCUGCGGGGUCGAGUCCCGUCCGGAACG, the yeast fitness was at most 0.5.

As to GUUCCGUUGACGUAAUGGUAACGCGUCUCCCUCCUAAGGAGAAGACUGCGGGUUCGUGACCCGUCCGGAACG, the yeast fitness worked out at 0.561.

Regarding GUUCCGUUGACGUAAUGGUAACGCGUCUCCCUCCUAAGGAGAAGUCUACGGGUUCGAGUCCCGUACGGAACG, the yeast fitness was at most 0.5.

With GUUCCGUUGACGUAAUGGUAACGCGUCUCCCUCCUAAGGAGAAGUCUGCGGGUUCGAGUCCCGUACGGAACG, the yeast fitness was determined as 0.673.

As to GUUCCGUUGACGUAAUGGUAACGCGUCUCCCUCCUAAGGAGAAGCCUGCGGGUUCGAGUCCCGUACGGAACG, the yeast fitness is 0.66.

As for GUUCCGUUGACGUAAUGGUAACGCGUCUCCCUCCUCGGGAGAAGACUGAGGGUUCGAGUCCCGUACGGAACG, the yeast fitness was at most 0.5.

Turning to GUUCCGUUGAUGUAAUGGUAACGCGUCUCCCUCCUGAGGAGAAGACUGCGGGUUCGAGUCCCGUACCGAACG, the yeast fitness was determined as 0.572.

For the variant GUUCCGUUGACGUAAUGGUAUCGCGUUUCCCUCCUAAGGAGAAGACUGAGGGUUCGAGUCCCGCACGGAACG, the yeast fitness is at most 0.5.

GUUCCGUUGACGUAAUGGUAUCGCGUCUCCCUCCUAAGGAGAAGACUGCGGGUUCGAGUCCCGUACGGACCG: the yeast fitness is at most 0.5.

For the variant GUUCCGUUGACGUAAUGGUAACGCGUCUCCCUCCUAAGGAGAGGACUGCGGGUUCUAGUCCCGUACGGGACG, the yeast fitness is at most 0.5.

As for GUUCCGUUGACGUAAUGGUAACGCGUCUCCCUCCUUAGGAGAGGACUGCGGGUUCGAGUCCCGUACGGAACG, the yeast fitness stood at 0.607.

On to GUUCCGUUGACGUAAUGGUAACGCGUCUCCCUCCUAAGGAGAAGACUGCGGGUUCGAGUCCCGUGCGGACCG, for which the yeast fitness turned out to be 0.65.

As to GUUCCGUUGACGUAAUGGUAAGGCGUCUCCCUCCUAAGGAGAAGACUGCGGGUUCGACUCCCGUACGGAACG, the yeast fitness is at most 0.5.

In the case of GUUCCGUUGACGUAAUGGUAACGCGUCUCCCUCCUGAGGAGAAGACUGCGGGUUCGAGCCCCGUACGGAGCG, the yeast fitness was at most 0.5.

For the variant GUUCCGUUGACGUAAUGGUAACGCGUCUCCCUCCUAAGGAGAAGACUGCGGGUUCGGGUCCCGUACGGAACG, the yeast fitness amounted to 0.852.

As to GUUCCGUUGACGUAAUGGUAACGCGUCUCCCUCCUAAGGAGAAGACUGCGGGUUCGUGUCCCGUACGGAACG, the yeast fitness worked out at 0.607.

With GUUCCGUUGAAGUACUGGUAACGAGUCUCCCUCCUAAGGAGAAGACUGCGGGUUCGAGUCCCGUACGGAACG, the yeast fitness was at most 0.5.

GUUCCGUUGACGUAAUGGUAACGCGUCUCCCUCCUAAGGAGAAGACUGCGGGUUCGUGUCCCGUCCGGAGCG: the yeast fitness is at most 0.5.

With GUUCCGUUGACGUAAUGGUAACGCGUCUCCCUCCUACGGAGGAGACUGCGGGUUCGAGUCCCGUACGGAACG, the yeast fitness is at most 0.5.

Take GUUCCGUUGAAGUGGUGGUAACGCGUCUCCCUCCUAAAGAGAAGACUGCGGGUUCGAGUCCCGUACGGAACG: the yeast fitness is at most 0.5.

As to GUUCCGUUGACGUAAUGGUAAUGCGUUUCCCUUCUAAGGAGAUGACUGCGGGUCCGAGUCCCGUACGGAACG, the yeast fitness was at most 0.5.

In the case of GUUCCGUUGACGUAAUGGUAACGCGUCUCCCUCCUAAGGUGAAGACUGCGGCUUCGAGUCCCGUACGGAACG, the yeast fitness was at most 0.5.

For the variant GUUCCGUUGACGUAAUGGUAACGCGUCUCCCUCCUAAGGCGAAGACUGCGGGUUCGAGUCCCGUACGGAACG, the yeast fitness came to 0.771.

GUUCCGUUGACGUAAUGGUAACGCGUCUCCCUCCUAGGGAGAAGACUGCGGGUUCGAGUCCCGUACGGAACG: the yeast fitness came out at 0.551.

As to GUUCCGUUGACGUAAUGGUAACGCGUCUCCCUCCUACGGAGAAGACUGCGGGUUCGAGUCCCGUACGGAACG, the yeast fitness was 0.741.

Turning to GUUCCGUUGACGUAAUGGUAACGCGUCUCCCUCCUAUGGAGAAGACUGCGGGUUCGAGUCCCGUACGGAACG, the yeast fitness stood at 0.622.

Turning to GUUCCGUUGAAGUAAUGGUUACGCGUCUCCCUCCUAAGGAGAAGACUGCGGGUUCGAGUCCCGUAGGGAACG, the yeast fitness is at most 0.5.
